In ChEMBL document CHEMBL5696442, “Discovery of type II inhibitors of TGFβ-activated kinase 1 (TAK1) and mitogen-activated protein kinase kinase kinase kinase 2 (MAP4K2)” (J Med Chem, 2015):

What was measured:
[1] = target: T1, Ephrin type-B receptor 4 (Homo sapiens) (UniProt P54760); test: Inhibition of EphB4 ACT labeling site in human Huh-7 cell lysate at 1 uM by KiNativ Profiling analysis relative to control; format: subcellular
T1 sequence (whole entry): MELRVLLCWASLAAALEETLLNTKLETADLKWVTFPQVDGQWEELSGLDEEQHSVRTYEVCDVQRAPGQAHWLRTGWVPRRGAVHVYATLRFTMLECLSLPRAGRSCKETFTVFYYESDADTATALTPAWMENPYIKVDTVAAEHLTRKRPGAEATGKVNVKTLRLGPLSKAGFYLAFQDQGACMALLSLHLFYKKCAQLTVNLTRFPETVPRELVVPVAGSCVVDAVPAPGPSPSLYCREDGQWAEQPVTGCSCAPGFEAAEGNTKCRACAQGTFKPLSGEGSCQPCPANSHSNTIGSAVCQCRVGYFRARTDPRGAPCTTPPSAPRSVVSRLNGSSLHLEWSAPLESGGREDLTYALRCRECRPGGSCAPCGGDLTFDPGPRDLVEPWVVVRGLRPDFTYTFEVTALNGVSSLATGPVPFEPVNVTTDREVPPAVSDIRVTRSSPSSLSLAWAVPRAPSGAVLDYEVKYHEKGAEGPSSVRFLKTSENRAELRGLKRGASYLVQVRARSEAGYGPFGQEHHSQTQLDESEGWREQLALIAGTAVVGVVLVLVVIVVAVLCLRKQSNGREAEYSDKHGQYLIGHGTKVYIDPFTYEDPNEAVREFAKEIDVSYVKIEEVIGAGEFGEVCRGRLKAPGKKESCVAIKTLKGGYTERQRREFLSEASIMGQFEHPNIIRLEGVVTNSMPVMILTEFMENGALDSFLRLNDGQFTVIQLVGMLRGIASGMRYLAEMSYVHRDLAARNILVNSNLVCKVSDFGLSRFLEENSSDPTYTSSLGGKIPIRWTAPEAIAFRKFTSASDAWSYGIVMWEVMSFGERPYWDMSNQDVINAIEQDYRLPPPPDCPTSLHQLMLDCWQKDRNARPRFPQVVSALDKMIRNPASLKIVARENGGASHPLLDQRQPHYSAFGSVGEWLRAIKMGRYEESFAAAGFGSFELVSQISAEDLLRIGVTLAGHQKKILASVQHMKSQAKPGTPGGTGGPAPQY

[2] = target: T2, Serine/threonine-protein kinase greatwall (Homo sapiens) (UniProt Q96GX5); test: Inhibition of MASTL ATP Loop labeling site in human A-375 cells at 0.05 uM by KiNativ Profiling analysis relative to control; format: cell-based
T2 sequence (whole entry): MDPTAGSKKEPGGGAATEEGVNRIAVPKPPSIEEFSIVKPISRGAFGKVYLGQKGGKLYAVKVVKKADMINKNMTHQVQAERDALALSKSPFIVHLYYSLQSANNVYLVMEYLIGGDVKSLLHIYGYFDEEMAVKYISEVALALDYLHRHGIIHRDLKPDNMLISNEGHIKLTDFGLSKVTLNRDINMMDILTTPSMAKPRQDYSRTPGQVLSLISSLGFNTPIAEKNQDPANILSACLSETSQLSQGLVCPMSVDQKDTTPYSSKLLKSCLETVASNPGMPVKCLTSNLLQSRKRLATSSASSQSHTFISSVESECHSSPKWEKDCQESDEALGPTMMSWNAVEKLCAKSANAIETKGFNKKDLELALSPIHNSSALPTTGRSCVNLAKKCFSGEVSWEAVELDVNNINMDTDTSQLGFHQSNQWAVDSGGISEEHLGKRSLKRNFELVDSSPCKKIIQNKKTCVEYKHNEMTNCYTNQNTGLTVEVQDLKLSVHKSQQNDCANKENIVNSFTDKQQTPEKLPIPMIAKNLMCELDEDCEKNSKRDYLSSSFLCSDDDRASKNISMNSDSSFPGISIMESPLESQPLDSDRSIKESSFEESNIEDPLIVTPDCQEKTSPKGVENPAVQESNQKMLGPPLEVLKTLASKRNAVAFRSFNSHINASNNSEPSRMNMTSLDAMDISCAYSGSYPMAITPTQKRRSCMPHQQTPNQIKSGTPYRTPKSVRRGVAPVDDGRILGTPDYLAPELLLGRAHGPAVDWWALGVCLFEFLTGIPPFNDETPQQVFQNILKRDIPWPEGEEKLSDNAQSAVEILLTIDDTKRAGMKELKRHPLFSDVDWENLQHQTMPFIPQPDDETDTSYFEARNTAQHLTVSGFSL

[3] = target: Cyclin-dependent kinase 18 (Homo sapiens) (UniProt Q07002); test: Inhibition of PCTAIRE3 Lys1 labeling site harbouring SKLTENLVALKEIRLEHEEGAPCTAIR in human A-375 cells at 5 uM by KiNativ Profiling analysis relative to control; format: cell-based
Cyclin-dependent kinase 18 (Homo sapiens), sequence (Q07002 whole entry): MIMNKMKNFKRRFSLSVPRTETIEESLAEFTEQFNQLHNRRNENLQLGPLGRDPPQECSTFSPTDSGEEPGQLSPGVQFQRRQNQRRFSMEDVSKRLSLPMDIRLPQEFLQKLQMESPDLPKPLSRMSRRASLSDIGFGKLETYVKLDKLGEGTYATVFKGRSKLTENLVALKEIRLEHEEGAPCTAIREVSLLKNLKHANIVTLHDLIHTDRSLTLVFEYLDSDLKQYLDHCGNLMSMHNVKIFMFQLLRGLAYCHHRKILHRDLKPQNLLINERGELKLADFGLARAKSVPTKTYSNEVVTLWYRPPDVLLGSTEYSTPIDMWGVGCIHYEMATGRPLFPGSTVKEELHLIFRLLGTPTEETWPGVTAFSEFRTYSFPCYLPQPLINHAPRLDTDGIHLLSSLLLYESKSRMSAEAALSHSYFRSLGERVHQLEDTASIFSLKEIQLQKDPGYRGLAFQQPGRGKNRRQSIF
Method in brief: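 Live A375 melanoma cells were treated with compound at 5 or 0.5 μM, then lysed. Lysates were labeled with a lysine-reactive ATP or ADP-biotin probe. Read-out was the compound's protection of kinase labeling sites from probe labeling (KiNativ).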

[4] = target: RAC-beta serine/threonine-protein kinase (Homo sapiens) (UniProt P31751); test: Inhibition of AKT2 ATP Loop labeling site in human A-375 cells at 0.5 uM by KiNativ Profiling analysis relative to control; format: cell-based
RAC-beta serine/threonine-protein kinase (Homo sapiens), sequence (P31751 whole entry): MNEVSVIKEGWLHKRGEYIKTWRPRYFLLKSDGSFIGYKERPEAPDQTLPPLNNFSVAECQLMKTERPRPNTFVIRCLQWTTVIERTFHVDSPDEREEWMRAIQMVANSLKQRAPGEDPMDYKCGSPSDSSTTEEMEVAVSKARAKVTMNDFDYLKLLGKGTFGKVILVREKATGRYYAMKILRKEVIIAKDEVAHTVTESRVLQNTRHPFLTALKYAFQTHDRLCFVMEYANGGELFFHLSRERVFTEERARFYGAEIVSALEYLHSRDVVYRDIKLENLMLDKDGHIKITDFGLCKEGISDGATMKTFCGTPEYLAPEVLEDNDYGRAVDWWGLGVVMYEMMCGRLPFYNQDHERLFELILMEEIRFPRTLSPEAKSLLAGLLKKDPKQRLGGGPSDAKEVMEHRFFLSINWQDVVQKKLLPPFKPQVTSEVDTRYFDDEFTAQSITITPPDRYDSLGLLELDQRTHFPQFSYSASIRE
Method in brief: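 Live A375 melanoma cells were treated with compound at 5 or 0.5 μM, then lysed. The lysates were labeled with a lysine-reactive ATP or ADP-biotin probe. Kinase protection from probe labeling was measured by KiNativ.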

[5] = target: Mitogen-activated protein kinase 14 (Homo sapiens, UniProt Q16539); test: Inhibition of p38 alpha (unknown origin) by KiNativ Profiling analysis
Mitogen-activated protein kinase 14, sequence (Q16539 whole entry): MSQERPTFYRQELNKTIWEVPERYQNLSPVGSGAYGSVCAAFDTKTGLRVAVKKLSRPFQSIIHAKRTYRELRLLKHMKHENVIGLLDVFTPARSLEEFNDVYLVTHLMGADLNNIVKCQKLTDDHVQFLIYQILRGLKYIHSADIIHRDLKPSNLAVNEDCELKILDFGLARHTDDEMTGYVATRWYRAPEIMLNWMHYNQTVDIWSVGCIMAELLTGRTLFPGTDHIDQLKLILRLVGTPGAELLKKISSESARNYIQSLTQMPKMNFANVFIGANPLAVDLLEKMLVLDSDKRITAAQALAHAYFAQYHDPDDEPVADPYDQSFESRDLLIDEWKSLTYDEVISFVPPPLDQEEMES

[6] = target: Tyrosine-protein kinase Yes (Homo sapiens) (UniProt P07947); test: Inhibition of YES ACT labeling site in human A-375 cells at 0.5 uM by KiNativ Profiling analysis relative to control; format: cell-based
Tyrosine-protein kinase Yes (Homo sapiens), sequence (P07947 2-543 limits assumed): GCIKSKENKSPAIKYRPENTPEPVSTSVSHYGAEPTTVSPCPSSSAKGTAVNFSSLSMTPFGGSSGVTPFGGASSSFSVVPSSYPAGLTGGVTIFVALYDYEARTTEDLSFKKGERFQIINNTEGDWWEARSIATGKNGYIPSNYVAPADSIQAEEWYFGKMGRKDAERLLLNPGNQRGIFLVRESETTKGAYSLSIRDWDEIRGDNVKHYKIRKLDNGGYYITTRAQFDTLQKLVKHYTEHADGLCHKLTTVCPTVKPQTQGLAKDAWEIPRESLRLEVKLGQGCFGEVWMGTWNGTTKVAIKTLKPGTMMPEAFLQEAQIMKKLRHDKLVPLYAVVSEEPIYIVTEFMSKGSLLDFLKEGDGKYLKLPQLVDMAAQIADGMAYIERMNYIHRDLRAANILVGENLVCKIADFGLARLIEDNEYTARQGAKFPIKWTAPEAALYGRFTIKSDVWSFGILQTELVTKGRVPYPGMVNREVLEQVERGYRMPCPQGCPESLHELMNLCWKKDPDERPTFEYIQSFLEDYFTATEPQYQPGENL

[7] = target: Serine/threonine-protein kinase 24 (Homo sapiens) (UniProt Q9Y6E0); test: Inhibition of MST3 Lys2 labeling site harbouring DIKAANVLLSEHGEVK in human A-375 cells at 0.05 uM by KiNativ Profiling analysis relative to control; format: cell-based
Serine/threonine-protein kinase 24 (Homo sapiens), sequence (Q9Y6E0 whole entry, looked up): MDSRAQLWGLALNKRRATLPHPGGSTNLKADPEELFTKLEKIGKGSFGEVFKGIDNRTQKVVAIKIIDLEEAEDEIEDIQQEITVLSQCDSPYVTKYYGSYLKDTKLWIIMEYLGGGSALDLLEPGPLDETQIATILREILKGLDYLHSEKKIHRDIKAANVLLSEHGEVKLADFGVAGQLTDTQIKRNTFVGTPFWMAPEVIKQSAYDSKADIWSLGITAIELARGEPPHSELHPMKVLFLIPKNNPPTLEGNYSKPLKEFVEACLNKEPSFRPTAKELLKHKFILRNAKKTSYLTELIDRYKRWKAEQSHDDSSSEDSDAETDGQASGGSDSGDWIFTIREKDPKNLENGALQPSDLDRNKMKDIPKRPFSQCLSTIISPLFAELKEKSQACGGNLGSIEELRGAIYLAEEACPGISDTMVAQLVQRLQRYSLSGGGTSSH

SMILES | inhibition [1] [%] | inhibition [2] [%] | inhibition [3] [%] | inhibition [4] [%] | IC50 [5] [nM] | inhibition [6] [%] | inhibition [7] [%]
CNc1cc(Oc2cc(C(=O)Nc3cc(-n4cnc(C)c4)cc(C(F)(F)F)c3)ccc2C)ncn1 | 1.2 | – | – | – | – | – | –
CNc1cc(Oc2cc(C(=O)Nc3cc(N4CCN(C)CC4)cc(C(F)(F)F)c3)ccc2C)ncn1 | 0.2 | – | – | – | – | – | –
CCN1CCN(Cc2ccc(NC(=O)c3ccc(C)c(Oc4ccnc5[nH]ccc45)c3)cc2C(F)(F)F)CC1 | – | 2 | 56.6 | -1.8 | 102 | 36.5 | -2.7
CCN1CCN(Cc2ccc(NC(=O)c3ccc(C)c(/C=C/c4cnc5[nH]ccc5c4OC)c3)cc2C(F)(F)F)CC1 | – | -6.2 | 21.3 | 25.1 | 238 | 72.6 | 3.2
